Screening data (PubChem)
Most compounds without a hit are left out; they make up all but 2.4% or so of the library.
RanGTP-Imp inh: disruptors of Ran-importin-beta complex formation – biochemical, FRET, CFP-Ran, YFP-importin-beta, homogeneous, primary screen | inhibition, % (test concentration not listed) | cell-free CFP-Ran/YFP-importin-beta FRET ratio | 1.1% of 300,000 active;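 active means more than half of the replicate wells show a fall in the fluorescence ratio signal beyond about 16%, limit read from the data, passing the limit was not always enough; inconclusive means exactly half of the replicate wells pass the set limit; inactive means fewer than half of replicates pass the limit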;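 further: 0% = DMSO wells and 100% = Ran loaded with GDP instead of GTP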
Runt-CBFb FRET: blocks binding of human RUNX1 Runt domain to CBFb; Q01196+Q13951; Cerulean-Runt/Venus-CBFb FRET ratio 530/480, 1 h; inhibition, % at 20 µM; 0.46% of 220,000 active; AID 1496;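 active means inhibition over about 50% at 20 µM in the single-dose screen, limit read from the data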;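 further: 0% = DMSO wells and 100% = excess unlabeled CBFb competitor control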
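Measured by: fluorescence energy transfer, 422 nm excitation, 530/480 nm emission; test system: Cerulean-tagged RUNX1 Runt domain (FRET donor) fusion protein; buffer or medium: Tris pH 7.5 buffer with BSA; compound: one dose, 20 µM compound, 1% DMSO; times: two 1 h room-temperature incubations shielded from light; benchmarks: unlabeled CBFb 5 µM, positive control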
MEX-5 binding: C. elegans MEX-5 TCR-2 RNA binding activity; Q9XUB2; activity score (negative = inhibition of binding), % at 10 µM; MEX-5/FITC-TCR2 RNA binding, fluorescence polarization; active compounds read low; 0.38% of 300,000 active;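 active means inhibition past about -25% in most replicates, and total fluorescence under double the plate's negative control median, limit read from the data; inconclusive means replicates evenly split on the limit, or fluorescence at least double controls; inactive means too little inhibition in most replicates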;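 further: 0% = DMSO and -100% = 5 µM competing unlabeled TCR2 RNA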
Target sequence (Q9XUB2 whole entry, looked up): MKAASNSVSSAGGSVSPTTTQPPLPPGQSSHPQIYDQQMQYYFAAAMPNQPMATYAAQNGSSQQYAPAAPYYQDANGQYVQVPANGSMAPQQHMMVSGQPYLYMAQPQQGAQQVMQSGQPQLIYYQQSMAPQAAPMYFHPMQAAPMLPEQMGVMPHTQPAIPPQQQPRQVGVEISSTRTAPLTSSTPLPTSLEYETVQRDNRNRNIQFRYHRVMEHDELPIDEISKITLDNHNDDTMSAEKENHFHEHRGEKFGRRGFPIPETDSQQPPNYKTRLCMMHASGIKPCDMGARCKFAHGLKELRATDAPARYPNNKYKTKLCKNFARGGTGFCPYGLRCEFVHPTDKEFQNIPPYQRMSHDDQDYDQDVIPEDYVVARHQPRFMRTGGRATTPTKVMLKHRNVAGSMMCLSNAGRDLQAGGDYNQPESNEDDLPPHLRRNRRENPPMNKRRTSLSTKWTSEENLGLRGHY
Runt-SMMHC FRET: Runt domain-CBFb-SMMHC interaction inhibition | Q01196+Q13951 | Cerulean-Runt/Venus-CBFb-SMMHC FRET ratio 530/480, 1 h | inhibition, % at 20 µM | 0.74% of 220,000 active | AID 1434;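 active means mean inhibition across duplicate retests at 20 µM reaching about 50%, limit read from the data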;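 further: 0% = DMSO wells and 100% = wells with excess untagged CBFb-SMMHC; inhibitors lower the FRET ratio by blocking Runt binding to CBFb-SMMHC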
LANA-H2B inh: blocks KSHV LANA binding to histone H2A/H2B. Q9QR71. cell-free LANA-H2A/H2B peptide, fluorescence polarization. inhibition, % (no concentration beside the values). 0.6% of 320,000 active. AID 2629; in the data active means inhibition mostly above about 10%, no sharp cut-off; inactive means mostly below about 6.7%
EBV gp42 inh: EBV gp42 inhibition; 0.42% of 220,000 active; Fluorescence polarization binding assay, mP read-out; inhibition, % (tested at 21.74 µM); in the data active means inhibition above about 50%
Active calls of the source: *; i = inactive; ? = inconclusive; / = not tested or not shown.

SMILES | RanGTP-Imp inh | Runt-CBFb FRET | MEX-5 binding | Runt-SMMHC FRET | LANA-H2B inh | EBV gp42 inh
C#CC1(NC(=O)NC(=O)c2c(F)cccc2F)CCCCC1 | 3 | -3 | 4 | -6 | 2 | -8
COC1CCCN(C(=O)c2cccc(OC3CCN(S(C)(=O)=O)CC3)c2)C1 (stereo not drawn) | -1 | / | -1 | / | -1 | /
COc1ccc2nc3c(cc2c1)c(NC(=O)c1cccs1)nn3CC(C)C | 116* | 62* | / | 63* | 2 | 15
CCOc1ccc(C(=O)Nc2ccc(S(=O)(=O)N3C[C@@H]4C[C@@H](C3)c3cccc(=O)n3C4)cc2)cc1 | / | / | / | / | 17* | /
O=C(/C=C/c1cccs1)NC1CC1 | 21* | 0 | -2 | -4 | -1 | -10
COc1ccc(-c2nn(-c3ccccc3)cc2/C=C2/SC(=S)N(Cc3ccco3)C2=O)c(C)c1 | -3 | -21 | -1 | -105 | -2 | -31
O=C(O)c1ccc(Cl)c2c1C1C=CCC1C(c1ccccn1)N2 (stereo not drawn) | -2 | 17 | -68* | 12 | 1 | 28
COc1cccc(CC2(CO)CCN(S(=O)(=O)N(C)C)CC2)c1 | 18* | 0 | 2 | -5 | 2 | -13
Cc1ccccc1C(=O)c1cccn1CC(=O)NCCCN1CCc2ccccc2C1 | -1 | -2 | -1 | -8 | 3 | -7
CC(=O)C(Cc1ccccc1)NC(=O)COc1ccc2c(c1)OCO2 (stereo not drawn) | / | / | / | / | -1 | /
Fc1cccc(F)c1-n1c(CN2CCCC2)csc1=S | ? | 1 | 4 | 4 | 33* | -7
CC(C)n1nc(C(=O)Oc2ccc(Cl)cc2)c2ccccc2c1=O | 4 | 0 | -2 | -7 | -9 | -8
Cc1cc(-c2cccs2)c2c(N)c(C(=O)c3ccc4c(c3)OCO4)sc2n1 | -107 | 3 | -9 | -59 | 2 | 133*
CC(=O)COc1ccc2c(c1C)O/C(=C\c1ccco1)C2=O | 18* | / | -2 | / | 1 | /
COc1cc(Cl)ccc1OCc1cc(C(=O)NC2CCc3ccccc32)no1 (stereo not drawn) | 1 | / | 1 | / | 29* | /
Cc1nc2ccccc2c2oc(C(=O)NC3CC3)cc12 | 8 | -1 | -1 | -4 | -1 | 1
COc1ccccc1CNC(=O)COC(=O)c1ccc(N2CCCC2=O)cc1 | / | / | / | / | 1 | /
CCN(CC)S(=O)(=O)c1cccc(C(=O)N/N=C2\CC(=O)CC(C)(C)C2)c1 | -4 | -6 | -2 | -18 | -1 | -5
Cc1ccc(N2C(=O)N(CC(=O)Nc3cc(Cl)ccc3C)C(=O)C2C)cc1 (stereo not drawn) | 3 | / | 0 | / | / | /
CCC(C)n1c(=N)c(C#N)cc2c(=O)n3cc(C)ccc3nc21 (stereo not drawn) | 5 | / | -34* | / | 1 | -10
CSc1nc2ncc3c(n2n1)CC(C)(C)CC3=O | ? | 0 | -1 | -2 | 5 | -2
CSc1nccc(Oc2ccc(C#N)cc2)n1 | -4 | 0 | 1 | 0 | 3 | -11
O=C1C(=Cc2cccn2-c2ccccc2)C(=O)c2ccccc21 | -33 | -36 | ? | -91 | 127* | -44
O=C(NCC(c1ccccc1Cl)N1CCCC1)C1CCN(C(=O)Nc2ccccc2)CC1 (stereo not drawn) | / | / | / | / | 0 | /
O=C(c1cc(C2CC2)nn1-c1ccccc1)N1CCN(S(=O)(=O)c2c(F)cccc2F)CC1 | / | / | / | / | -4 | /
Cc1ccccc1NC(=O)c1cn2c(nc3ccccc32)c(C#N)c1C | 10 | -56 | 2 | 81* | -3 | -4
C=C[C@]1(C)C[C@@H](OC(=O)CSCCN(CC)CC)[C@]2(C)C(C)CC[C@]3(CCC(=O)[C@H]32)[C@@H](C)[C@@H]1O (stereo partly drawn) | -3 | / | 1 | / | -2 | /
O=C(c1c[nH]c2ccccc12)N1CCOCC1 | -1 | 1 | 1 | -5 | 40* | -5
